Screens: PubChem BioAssay, several laboratories
Hits are enriched below; roughly 4.3% of the tested compounds scored in any of these assays.
MC4R barr agon: MC4R agonists recruiting beta-arrestin, primary screen, cell-based, luminescence, agonist arm of biased-ligand search; AID 540308, 2011; activation, % at 8.9 µM; Melanocortin receptor 4 (Homo sapiens), P32245; 360,000 tested, 0.98% active; U2OS MC4R beta-arrestin complementation; percent of melanotan II response, DMSO zero;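 active = activation above a per-plate cutoff, the mean activation of sample wells on that plate plus 3 SD, cut at about 8% in these data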
MC4R antag cAMP: MC4R antagonists of cAMP signaling, primary screen, cell-based, TR-FRET, antagonist arm of biased-ligand search; Melanocortin receptor 4 (Homo sapiens), P32245; inhibition, % at 6.5 µM; 360,000 tested, 0.48% active; MC4R-expressing cells, MTII-stimulated cAMP, LANCE TR-FRET;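 active = inhibition above its plate's cutoff, the mean of tested wells on that plate plus 3 SD, cut at about 29% in these data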;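 note: 0% = Melanotan II alone and 100% = Melanotan II plus saturating MCL0020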
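System: U2OS cells stably expressing human melanocortin 4 receptor (MC4R). Reagent: Melanotan II challenge after compound preincubation. Doses: 6.5 µM. Times: 30-min compound, 1-h challenge, 1-h detection, room temperature. Measured by: TR-FRET with Eu-cAMP and labeled anti-cAMP, 671 nm. Replicates: singlicate.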
TAAR1 antagonist: human TAAR1 antagonists, primary screen, Fluo-8 calcium fluorescence, CHO RD-HGA16 cells; Trace amine-associated receptor 1 (Homo sapiens), Q96RJ0; antagonist; inhibition, % at 3 µM; 360,000 tested, 1.5% active; AID 624466, 2012;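 active = inhibition above a per-plate cutoff, the mean inhibition of test compounds on that plate plus 3 SD, cut at about 49% in these data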;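 note: 0% = DMSO plus EC80 beta-PEA response and 100% = DMSO alone without agonist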
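Test system: CHO RD-HGA16 cells bearing hTAAR1 | Reagent: β-PEA, EC80 | Compound dosing: 3 µM, single point | Schedule: Dye loading 75 min at 37 °C, then 30 min room temperature | Signal: Calcium fluorescence with Fluo-8 | Evaluation: Percent inhibition of PEA-evoked calcium signal, max/basal emission ratio | Control set: DMSO-only wells and EC80 β-PEA-stimulated wells | Repeats: Singlicate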
TAAR1 ag: human TAAR1 agonists, primary screen, Fluo-8 calcium fluorescence, CHO RD-HGA16 cells; 360,000 tested, 0.99% active; Trace amine-associated receptor 1 (Homo sapiens), Q96RJ0; vehicle wells 0%, saturating PEA agonist 100%; AID 624467, 2012; activation, % at 3 µM;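 active = activation above the mean activation of all test compounds in the run plus 3 SD, cut at about 38% in these data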
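Assay system – CHO-derived RD-HGA16 cells with stable Gα16 and human TAAR1 · Compound dosing – one-point dosing at 3 µM (nominal) · Incubation – 17-24 h seeding, 75 min 37 °C dye, 30 min RT · Measured by – kinetic Fluo-8 calcium fluorescence · Control set – DMSO vehicle as 0%, PEA at EC100 as 100% · Repeats – single well for each compound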
B2AR ag: beta2AR agonists driving receptor internalization, primary screen, cell-based, FAP fluorogen, flow cytometry | AID 504454, 2011 | Am2.2-beta2AR cells | response, % (no concentration beside the values) | Beta-2 adrenergic receptor (Homo sapiens), P07550 | 340,000 tested, 0.43% active;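 active = response above a set limit, near 3 SD of response in nonfluorescent compounds, cut at about 42% in these data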
Target sequence (P07550 whole entry, looked up): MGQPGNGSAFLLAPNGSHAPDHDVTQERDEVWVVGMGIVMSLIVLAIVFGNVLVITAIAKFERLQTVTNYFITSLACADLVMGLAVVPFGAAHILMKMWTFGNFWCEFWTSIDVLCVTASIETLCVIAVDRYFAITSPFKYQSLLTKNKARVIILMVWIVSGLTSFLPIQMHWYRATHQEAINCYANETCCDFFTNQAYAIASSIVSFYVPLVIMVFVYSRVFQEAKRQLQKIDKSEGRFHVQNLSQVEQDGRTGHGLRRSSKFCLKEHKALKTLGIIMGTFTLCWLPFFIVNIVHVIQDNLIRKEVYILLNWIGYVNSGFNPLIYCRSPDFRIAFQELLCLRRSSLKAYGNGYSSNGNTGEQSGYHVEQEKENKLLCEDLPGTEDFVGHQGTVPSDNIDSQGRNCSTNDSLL
m5-HT2A agonist: mouse Htr2a agonists via beta-arrestin recruitment, primary screen, cell-based, luminescence; AID 624169, 2012; 5-hydroxytryptamine receptor 2A (Mus musculus), P35363; activation, % at 7.6 µM; 360,000 tested, 0.66% active; CHO-K1 mHTR2A beta-arrestin complementation; percent of 30 µM serotonin response;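 active = activation above a run cutoff, the mean activation of all tested compounds plus 3 SD, cut at about 14% in these data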;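 note: 0% = plate median of compound wells and 100% = 30 µM serotonin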
MC4R barr conf: MC4R beta-arrestin agonists, retest, confirmation, cell-based, luminescence, U2OS | activation, % at 8.9 µM | AID 602192, 2012 | shares compounds with MC4R barr agon | 2,400 tested, 31% active | U2OS MC4R beta-arrestin recruitment; scaled DMSO 0%, Melanotan II 100%;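 active = mean activation across replicates above the hit cutoff set in the earlier primary screen, cut at about 8% in these data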
MOR-DOR barr ag: agonists of MOR-DOR heterodimerization, counter-screen for MC4R biased agonist project, cell-based, luminescence; shares compounds with MC4R barr agon; U2OS PathHunter beta-arrestin, beta-gal luminescence; percent of deltorphin B response, DMSO zero; activation, % at 9.2 µM; 2,400 tested, 5.8% active;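 active = mean activation across replicates exceeds the hit threshold derived in the earlier primary screen, cut at about 18% in these data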;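 note: 100% = deltorphin B at 0.9 µM final and 0% = DMSO alone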
Starred values were filed as active, the others as inactive; · = not tested or not shown.

SMILES	MC4R barr agon	MC4R antag cAMP	TAAR1 antagonist	TAAR1 ag	B2AR ag	m5-HT2A agonist	MC4R barr conf	MOR-DOR barr ag
CCN1CCN(c2cc(-c3ccccc3)nc3cc(-c4cccc(F)c4)nn23)CC1	12*	14	-5	14	22	8	2	14
CC(=O)c1cccc(NC(=O)CNC(=O)c2sc3ccccc3c2Cl)c1	19*	9	10	0	7	10	24*	18*
CCCCCCn1c(=O)n2n(c1=O)[C@@H]1CN(S(=O)(=O)c3ccc(C)cc3)C[C@]1(O)[C@@H](OC(=O)NCc1ccccc1)C2	10*	7	0	0	·	6	8.5*	3
COc1ccc(S(=O)(=O)N(C)C[C@H]2Oc3c(NS(=O)(=O)c4cn(C)cn4)cccc3C(=O)N([C@H](C)CO)C[C@@H]2C)cc1	0	8	-4	9	-12	2	·	·
COc1ccc(C(NC(=O)C2CCN(CCOc3ccc(Cl)cc3Cl)CC2)c2ccccc2C)cn1 (centres undefined)	53*	3	3	1	·	-2	35*	13
COc1cccc(Nc2nc(-c3ccccc3O)nc3ccccc23)c1	17*	9	15	2	-6	5	1	4
CCN(CC(=O)Nc1ccc(NC(C)=O)cc1)C(=O)c1ccc2ccccc2c1	-2	1	-30	5	0	4	·	·
N#Cc1cn(-c2ccccc2)nc1-c1ccccc1	12*	0	-3	5	19	0	-1	9
COc1cccc(C(c2nnnn2C2CCCC2)N2CCN(C/C=C/c3ccccc3)CC2)c1OC (centres undefined)	·	·	-24	2	·	-6	·	·
COc1cccc(-c2cc(C(=O)Nc3ccc4c(c3)OCO4)no2)c1	16*	-7	-6	-1	6	-7	3	10
O=C(O)CNS(=O)(=O)c1ccc(F)cc1	1	7	-12	14	-20	-3	·	·
CCOc1ccc(-c2n[nH]c(C)c2Oc2ccccc2OC)c(O)c1	12*	11	12	2	11	0	3	7
O=C(Nc1ccc(F)cc1F)c1csc(-c2cccs2)n1	15*	-2	-13	4	3	4	0	4
CN1CCN(c2ccc(S(=O)(=O)N3CCCCC3)cc2NC(=O)/C=C/c2ccc(Cl)c([N+](=O)[O-])c2)CC1	-2	8	0	7	19	-4	·	·
COCCOC(=O)c1c(C)n(C)c2ccc(OC(=O)N3CCOCC3)cc12	2	1	1	2	1	-2	·	·
O=C(O)c1nn(CCOc2ccc(Cl)cc2Cl)c(=O)c2ccccc12	18*	0	0	4	3	13	0	6
CCCOc1ccc(N2C(=O)CC(NNC(=O)c3ccc(COc4ccccc4)o3)C2=O)cc1 (centres undefined)	13*	21	-6	2	-12	0	5	7
Cc1cccc(Cn2cc3c(=O)n(Cc4cccc(F)c4)nc-3c3ccccc32)c1	17*	24	10	0	0	5	-2	10
O=C1COc2ccc(C(=O)COC(=O)c3nc(Cl)ccc3Cl)cc2N1	0	5	2	5	2	7	·	·
CC1(C)CC(=O)C=C(c2ccccc2F)C1=O	·	·	-22	2	·	·	·	·
COc1ccc(N(CC(=O)NCc2ccc(F)cc2)C(=O)c2snc(C(N)=O)c2N)cc1	0	17	5	10	3	0	·	·
Cc1cc(Nc2ccc(OC(F)F)cc2)cc(=O)n1-c1ccc(OC(F)F)cc1	·	·	13	0	·	·	·	·
NC(=O)c1cccc(Nc2nc(C(N)C3CCCCC3)cs2)n1 (centres undefined)	0	22	-2	1	·	0	·	·
CCCc1ccc(S(=O)(=O)N(C)S(=O)(=O)c2ccc(F)cc2)cc1	-1	-7	3	3	2	-6	·	·
NCc1csc(Nc2cc(Oc3ccccc3)ncn2)n1	-1	-1	-9	10	·	-5	·	·
SMILES	MC4R barr agon	MC4R antag cAMP	TAAR1 antagonist	TAAR1 ag	B2AR ag	m5-HT2A agonist	MC4R barr conf	MOR-DOR barr ag
O=C(Nc1ccc2oc(-c3ccccc3)nc2c1)c1cccnc1	0	2	5	11	10	-2	·	·
Cc1ccc(C2(C)NC(=O)N(CC(=O)Nc3cccnc3Cl)C2=O)cc1 (centres undefined)	0	5	14	6	10	13	·	·
O=C(NC(c1ccccc1)c1ccsc1)C1CCN(CCOc2ccc(Cl)cc2Cl)CC1 (centres undefined)	54*	-1	22	16	·	-1	47*	9
COc1ccc2nc(C)cc(SCC(=O)N/N=C/c3cccc4ccccc34)c2c1	19*	7	8	6	32	-2	7	5
NNC(=O)c1cc2nc(-c3cccs3)cc(C(F)(F)F)n2n1	0	14	7	3	-12	-3	·	·
CCN(CC)S(=O)(=O)c1cc(Cl)ccc1OC	-1	13	10	-1	-5	-2	·	·
NC(=O)c1nsc(C(=O)N(c2ccc3c(c2)OCCO3)C(C(=O)NCC2CCCO2)c2ccc(F)cc2)c1N (centres undefined)	-3	-4	11	-1	-3	0	·	·
C=CCOC(=O)C1=C(C)NC(SCC(=O)Nc2nccs2)=C(C#N)C1c1ccc(Cl)cc1 (centres undefined)	11*	2	30	8	7	-7	2	3
CCN(CC)CCN(C(=O)CCS(=O)(=O)c1ccccc1)c1nc2c(C)cc(C)cc2s1	12*	6	1	7	1	-13	4	6
COc1ccc(CC(=O)Nc2ccc(N3CCOCC3)cc2)cc1OC	9.6*	6	-25	1	-7	2	9.6*	10
